Laboratory results published in ChEMBL document CHEMBL3861958, “Synthesis and anticholinesterase activity of coumarin-3-carboxamides bearing tryptamine moiety” (Eur J Med Chem, 2016).

Key:
Cholinesterase = Cholinesterase (Equus caballus, UniProt P81908); experiment: Inhibition of equine serum BuChE using butyrylthiocholine iodide as substrate measured for 2 mins by Ellman's method
In short: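 Ellman assay with equine serum BuChE (enzyme solution 2 U/mL added) in 0.1 M phosphate buffer pH 8.0 with DTNB. Compounds in 1:9 DMSO/ethanol, tested at four concentrations spanning 20–80% inhibition. Reaction started with butyrylthiocholine iodide (0.15 M stock). A412 followed for 2 min at 30 s intervals. IC50 read graphically from log concentration vs % inhibition. Quadruplicates.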

Acetylcholinesterase [1] = biological target: T1, Acetylcholinesterase (Electrophorus electricus, UniProt O42275); experiment: Inhibition of electric eel AChE using acetylthiocholine iodide as substrate measured for 2 mins by Ellman's method
Acetylcholinesterase [2] = biological target: T1, Acetylcholinesterase; experiment: Mixed-type inhibition of electric eel AChE using acetylthiocholine iodide as substrate measured for 2 mins by Lineweaver-Burk plot analysis
In short: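 Kinetics used electric eel AChE (type V-S, enzyme solution 2 U/mL added) under the Ellman conditions: 0.1 M phosphate pH 8.0, DTNB, A412. Initial velocities measured across varied acetylthiocholine concentrations at inhibitor 0, 0.069, 0.206 and 0.618 μM. 1/v plotted against 1/[S] (Lineweaver-Burk) to assign inhibition type. Ki taken from a secondary plot.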

T1 sequence (O42275 whole entry): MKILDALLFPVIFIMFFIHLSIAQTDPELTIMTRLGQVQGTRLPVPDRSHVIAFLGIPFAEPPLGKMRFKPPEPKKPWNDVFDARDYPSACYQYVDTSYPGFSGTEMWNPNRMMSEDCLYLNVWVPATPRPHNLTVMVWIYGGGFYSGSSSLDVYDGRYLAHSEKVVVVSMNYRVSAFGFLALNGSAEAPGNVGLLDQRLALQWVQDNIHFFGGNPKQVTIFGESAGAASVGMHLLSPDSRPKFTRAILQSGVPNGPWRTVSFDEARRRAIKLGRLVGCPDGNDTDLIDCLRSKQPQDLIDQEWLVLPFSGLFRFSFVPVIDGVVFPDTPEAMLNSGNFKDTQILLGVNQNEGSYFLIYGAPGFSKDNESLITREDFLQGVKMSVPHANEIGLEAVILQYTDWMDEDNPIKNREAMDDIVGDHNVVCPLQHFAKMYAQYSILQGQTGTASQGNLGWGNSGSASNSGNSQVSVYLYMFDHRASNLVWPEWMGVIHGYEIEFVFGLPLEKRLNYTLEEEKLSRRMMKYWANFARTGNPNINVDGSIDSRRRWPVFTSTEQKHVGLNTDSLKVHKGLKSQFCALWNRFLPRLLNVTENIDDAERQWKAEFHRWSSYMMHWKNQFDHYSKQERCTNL
Chain of Cholinesterase (P81908 whole entry): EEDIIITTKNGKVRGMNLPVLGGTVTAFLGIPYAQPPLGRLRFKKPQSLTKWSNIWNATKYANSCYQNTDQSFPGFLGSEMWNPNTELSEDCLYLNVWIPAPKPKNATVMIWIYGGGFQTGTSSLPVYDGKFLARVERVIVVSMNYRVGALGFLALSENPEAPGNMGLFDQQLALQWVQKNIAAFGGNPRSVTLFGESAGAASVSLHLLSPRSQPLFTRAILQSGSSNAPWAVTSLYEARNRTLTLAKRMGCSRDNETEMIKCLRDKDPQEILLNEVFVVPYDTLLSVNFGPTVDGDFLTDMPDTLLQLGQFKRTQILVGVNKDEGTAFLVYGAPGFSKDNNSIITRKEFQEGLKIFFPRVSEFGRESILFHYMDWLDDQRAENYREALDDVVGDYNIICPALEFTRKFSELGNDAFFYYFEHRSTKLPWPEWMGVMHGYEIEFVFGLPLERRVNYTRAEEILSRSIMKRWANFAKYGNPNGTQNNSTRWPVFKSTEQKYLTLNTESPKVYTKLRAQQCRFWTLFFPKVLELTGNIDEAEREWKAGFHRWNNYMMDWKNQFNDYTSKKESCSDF

Row | Compound | IC50 (Cholinesterase) | IC50 (Acetylcholinesterase [1]) | Ki (Acetylcholinesterase [2])
1 | COc1cccc2cc(C(=O)NCCc3c[nH]c4ccccc34)c(=O)oc12 | 20.1 µM | 2.8 µM | 
2 | O=C(NCCc1c[nH]c2ccccc12)c1cc2ccccc2oc1=O | 50.5 µM | 5.9 µM | 
3 | O=C(NCCc1c[nH]c2ccccc12)c1cc2ccc(OCc3ccc(F)cc3)cc2oc1=O | 29.7 µM | 0.16 µM | 0.49 µM
4 | O=C(NCCc1c[nH]c2ccccc12)c1cc2ccc(OCc3ccc(Cl)c(Cl)c3)cc2oc1=O | > 100 µM | 31.5 µM | 
5 | O=C(NCCc1c[nH]c2ccccc12)c1cc2ccc(OCc3ccc(Cl)cc3)cc2oc1=O | > 100 µM | 12.4 µM | 
6 | O=C(NCCc1c[nH]c2ccccc12)c1cc2ccc(OCc3ccccc3Cl)cc2oc1=O | > 100 µM | 22.5 µM | 
7 | CCCOc1ccc2cc(C(=O)NCCc3c[nH]c4ccccc34)c(=O)oc2c1 | > 100 µM | 18.7 µM | 
8 | COc1ccc2cc(C(=O)NCCc3c[nH]c4ccccc34)c(=O)oc2c1 | 34.6 µM | 3.5 µM | 
9 | O=C(NCCc1c[nH]c2ccccc12)c1cc2ccc(OCc3cccc(Cl)c3Cl)cc2oc1=O | > 100 µM | > 100 µM | 
10 | O=C(NCCc1c[nH]c2ccccc12)c1cc2ccc(OCc3ccccc3)cc2oc1=O | 16.2 µM | 1.5 µM | 
11 | O=C(NCCc1c[nH]c2ccccc12)c1cc2ccc(OCc3cccc(F)c3)cc2oc1=O | 27.8 µM | 2.5 µM | 
12 | CCOc1ccc2cc(C(=O)NCCc3c[nH]c4ccccc34)c(=O)oc2c1 | > 100 µM | 43.8 µM | 
13 | O=C(NCCc1c[nH]c2ccccc12)c1cc2cc(Br)ccc2oc1=O | > 100 µM | > 100 µM | 
14 | O=C(NCCc1c[nH]c2ccccc12)c1cc2ccc(O)cc2oc1=O | > 100 µM | > 100 µM | 
15 | O=C(NCCc1c[nH]c2ccccc12)c1cc2ccc(OCc3ccccc3F)cc2oc1=O | 27.5 µM | 2.5 µM | 
